Experiments:
MDA-MB-231 = assay: Cytotoxicity against human MDA-MB-231 cells after 48 hrs by MTT assay; type: functional, cell-based; details: MDA-MB-231, 48 h
How it was run: (§1)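 Cells grown in RPMI 1640 or DMEM-Ham's F12 with 10% FBS, 2 mmol/L L-glutamine, penicillin/streptomycin, at 37 °C, 5% CO2. Exponential-phase cells seeded at 6000/well, incubated 24 h, then exposed 48 h to 0.1–10 µM compound (DMSO ≤0.1% final). MTT 0.5 mg/mL added for 3 h, formazan dissolved in DMSO, read at 570-690 nm. IC50 from % viability; three independent assays, triplicate wells.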

MCF7 = assay: Cytotoxicity against human MCF7 cells after 48 hrs by MTT assay; type: functional, cell-based; details: MCF7, 48 h; how it was run: as §1
LNCaP = assay: Cytotoxicity against human LNCAP cells after 48 hrs by MTT assay; type: functional, cell-based; how it was run: as §1
HT-29 = assay: Cytotoxicity against human HT-29 cells after 48 hrs by MTT assay; type: functional, cell-based; details: HT-29, 48 h; how it was run: as §1
DU-145 = assay: Cytotoxicity against human DU145 cells after 48 hrs by MTT assay; type: functional, cell-based; details: DU-145, 48 h; how it was run: as §1
Vero = assay: Cytotoxicity against african green monkey Vero cells after 48 hrs by MTT assay; type: cell-based; details: Chlorocebus sabaeus; how it was run: as §1
SK-BR-3 = assay: Cytotoxicity against human SKBR3 cells after 48 hrs by MTT assay; type: functional, cell-based; details: SK-BR-3, 48 h; how it was run: as §1
SAOS-2 = assay: Cytotoxicity against human Saos2 cells after 48 hrs by MTT assay; type: functional, cell-based; details: SAOS-2, 48 h; how it was run: as §1
HeLa = assay: Cytotoxicity against human HeLa cells after 48 hrs by MTT assay; type: functional, cell-based; how it was run: as §1
NIH3T3 = assay: Cytotoxicity against mouse 3T3 cells after 48 hrs by MTT assay; type: cell-based; details: NIH3T3, 48 h; how it was run: as §1
[1] = Cytotoxicity against human Hep3B cells after 48 hrs by MTT assay; type: functional, cell-based, Hep 3B2; how it was run: as §1
AU565 = assay: Cytotoxicity against human AU565 cells after 48 hrs by MTT assay; type: functional, cell-based; details: AU565, 48 h; how it was run: as §1
PC-3 = assay: Cytotoxicity against human PC3 cells after 48 hrs by MTT assay; type: functional, cell-based; details: PC-3, 48 h; how it was run: as §1
HepG2 = assay: Cytotoxicity against human HepG2 cells after 48 hrs by MTT assay; type: functional, cell-based; details: HepG2, 48 h; how it was run: as §1

| SMILES | IC50 (MDA-MB-231) | IC50 (MCF7) | IC50 (LNCaP) | IC50 (HT-29) | IC50 (DU-145) | IC50 (Vero) | IC50 (SK-BR-3) | IC50 (SAOS-2) | IC50 (HeLa) | IC50 (NIH3T3) | IC50 [1] | IC50 (AU565) | IC50 (PC-3) | IC50 (HepG2) |
| --- | --- | --- | --- | --- | --- | --- | --- | --- | --- | --- | --- | --- | --- | --- |
| CC(C)=CC[C@H](O)C1=CC(=O)c2c(O)ccc(O)c2C1=O [ALKANNIN] | 4.27 µM | 3.06 µM | 10.7 µM | 4.03 µM | 5.02 µM | 0.7 µM | 0.78 µM | 2.31 µM | 0.91 µM | 5.21 µM | 3.84 µM | 0.9 µM | 3.25 µM | 3.8 µM |
| CC(=O)O[C@@H](CC=C(C)C)C1=CC(=O)c2c(O)ccc(O)c2C1=O [ACETYLALKANNIN] | 8.47 µM | 7.05 µM | 11.5 µM | 10.5 µM | 6.65 µM | 0.76 µM | 1.66 µM | 4.93 µM | 6.75 µM | 7.73 µM | 6.06 µM | 0.88 µM | 11 µM | 7.41 µM |
| COc1ccc(O)c2c1C(=O)C=C(CCC=C(C)C)C2=O | 1.19 µM | 16 µM | 10.9 µM | 5.09 µM | 8.71 µM | 0.98 µM | 2.2 µM | 20.4 µM | 0.91 µM | 5.18 µM | 15.8 µM | 0.88 µM | 6.81 µM | 7.64 µM |
| COc1cc([C@@H]2c3cc4c(cc3[C@@H](O[C@@H]3O[C@@H]5CO[C@@H](C)O[C@H]5[C@H](O)[C@H]3O)[C@H]3COC(=O)[C@H]23)OCO4)cc(OC)c1O [ETOPOSIDE] | 23.2 µM | – | – | 30.4 µM | – | – | – | – | – | 63 µM | – | – | 69.5 µM | – |
| COc1cccc2c1C(=O)c1c(O)c3c(c(O)c1C2=O)C[C@@](O)(C(=O)CO)C[C@@H]3O[C@H]1C[C@H](N)[C@H](O)[C@H](C)O1 [DOXORUBICIN] | 2 µM | – | – | 2.05 µM | – | – | – | – | – | 3.7 µM | – | – | 3.16 µM | – |
| CC(C)=CC[C@H](OC(=O)C=C(C)C)C1=CC(=O)c2c(O)ccc(O)c2C1=O | 0.32 µM | 5.15 µM | 11.3 µM | 0.8 µM | 4.81 µM | 0.32 µM | 0.68 µM | 0.84 µM | 0.96 µM | 0.77 µM | 4.09 µM | 0.62 µM | 1.1 µM | 1 µM |
| COc1ccc(O)c2c1C(=O)C=C([C@H](CC=C(C)C)OC(=O)C=C(C)C)C2=O | 0.26 µM | 14.8 µM | 11.4 µM | 0.59 µM | 8.55 µM | 0.79 µM | 0.83 µM | 14.5 µM | 0.82 µM | 4.67 µM | 11.8 µM | 0.75 µM | 0.42 µM | 0.97 µM |
| CC(C)=CCCC1=CC(=O)c2c(O)ccc(O)c2C1=O [DEOXYSHIKONIN] | 5.08 µM | 0.79 µM | 12.2 µM | 5.12 µM | 1.24 µM | 0.66 µM | 0.69 µM | 0.85 µM | 0.85 µM | 5.84 µM | 6.02 µM | 0.92 µM | 4.29 µM | 0.9 µM |
| COc1ccc(O)c2c1C(=O)C=C([C@H](CC=C(C)C)OC(C)=O)C2=O | 0.09 µM | 14.1 µM | 11 µM | 0.62 µM | 7.41 µM | 0.59 µM | 0.44 µM | 13.8 µM | 0.66 µM | 0.66 µM | 10.2 µM | 0.59 µM | 0.78 µM | 0.87 µM |
| COc1ccc(O)c2c1C(=O)C(CCC=C(C)C)=CC2=O | 5.11 µM | 11.9 µM | 11.1 µM | 5.98 µM | 12.1 µM | 6.39 µM | 6.52 µM | 12.5 µM | 6.38 µM | 6.57 µM | 24.5 µM | 7.08 µM | 7.48 µM | 8.05 µM |
